Source: PubChem
NR1D1 modulator: modulators of human Rev-erb alpha DNA binding; Rev-erbα–FITC-DNA binding, fluorescence polarization, 90 min; activity, % at 10 µM; 0.79% of 370,000 active;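 active = activity above about 14%, limit read from the data; passing the limit was not always enough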;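 note: 0% = DMSO wells with 35 nM protein and 100% = DMSO wells with 750 nM protein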
NR2E3 ag-1: NR2E3 (human) agonism | inhibition of corepressor binding, % at 4.78 µM | 0.12% of 320,000 active | AID 2300 | GST-NR2E3/biotin-RetCOR TR-FRET, 1536-well;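 active = percent inhibition above the cutoff of mean plus 3 SD of all tested compounds, set per screening campaign, cut at about 20% in these data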;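 note: 0% = DMSO wells and 100% = biotin wells as full block of FRET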
Target sequence (Q9Y5X4 whole entry, looked up): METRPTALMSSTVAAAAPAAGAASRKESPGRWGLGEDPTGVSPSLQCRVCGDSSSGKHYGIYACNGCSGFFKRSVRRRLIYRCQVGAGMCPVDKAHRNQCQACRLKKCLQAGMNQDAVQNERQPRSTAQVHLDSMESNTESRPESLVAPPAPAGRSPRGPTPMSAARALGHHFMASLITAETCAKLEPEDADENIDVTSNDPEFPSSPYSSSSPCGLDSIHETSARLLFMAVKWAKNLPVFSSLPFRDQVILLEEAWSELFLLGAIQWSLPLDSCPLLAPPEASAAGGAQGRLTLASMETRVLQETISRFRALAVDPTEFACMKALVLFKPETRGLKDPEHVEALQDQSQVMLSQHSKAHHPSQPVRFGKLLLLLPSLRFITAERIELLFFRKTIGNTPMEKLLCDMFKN
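Material – GST-tagged NR2E3 plus biotinylated RetCOR corepressor · Quantity – NR2E3 fusion 1.35 nM · Times – 5 h incubation at 4 °C · Medium – pH 7.5 Tris-based buffer · Technique – TR-FRET, Eu(K)-anti-GST donor, streptavidin-D2 acceptor, ex 340, em 617/671 nm · Benchmarks – high control biotin, low control 0.6% DMSO · Format – 1536-well plates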
MT1-MMP act inh: inhibitors of human MT1-MMP activation; HT1080 RFP-PRO-GFP cells, GFP/RFP ratio fluorescence, overnight; percent of plate control window, DMSO zero; GFP/RFP ratio change, % at 20 µM; P50281; 0.061% of 360,000 active;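 active = GFP/RFP ratio change of at least 30% with cell ATP level not reduced by more than half and red fluorescence within 50% of control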
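system = RFP-PRO-GFP reporter HT1080 cells | dosing = 20 µM single dose, 1% DMSO | timing = overnight cell settling, then overnight compound exposure, 37 °C, 5% CO2 | read-out basis = GFP/RFP fluorescence ratio | controls = DMSO and RFP-L50D-GFP cell wells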
NR2E3 ag-2: agonists of human NR2E3 nuclear receptor; Q9Y5X4; CHO-S Gal4-NCOR/VP16-NR2E3 two-hybrid, luciferase; inhibition of corepressor binding, % at 3.98 µM; 0.35% of 360,000 active;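 active = inhibition above the mean of all tested compounds plus 3 SD, cut at about 70% in these data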;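 note: 0% = DMSO with NR2E3 transfected cells and 100% = cells lacking NR2E3 construct; higher means lower luciferase signal from less NR2E3 corepressor binding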
PG9 binder: small molecules binding HIV-1 gp120 antibody PG9. TR-FRET gp120-PG9 antibody binding. inhibition, % at 6.7 µM. 0.43% of 360,000 active; in the data active = inhibition above about 8.5%
SKN-1 inh: inhibitors of C. elegans SKN-1. C. elegans VP596 Pgst-4::GFP/RFP ratio, acrylamide-induced, 24 h. 0.49% of 360,000 active. inhibition, % at 21.8 µM. AID 624304;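 active = interference check ratio from 0.5 to 1.5 plus GFP to RFP signal ratio inhibition reaching or exceeding a fixed threshold, cut at about 30% in these data, passing the limit was not always enough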
NR2E3 ag conf: confirmation of human NR2E3 agonists; shares compounds with NR2E3 ag-2; CHO-S mammalian two-hybrid NR2E3-NCOR, luciferase luminescence; inhibition, % at 3.98 µM; 51% of 2,300 active; AID 624378;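 active = average inhibition above a cutoff equal to the mean inhibition of all tested compounds plus one SD, cut at about 70% in these data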;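 note: 0% = DMSO in NR2E3 cells and 100% = DMSO in cells lacking NR2E3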
VP16 counter: counter-screen for NR2E3 agonists: GAL4-VP16 reporter inhibitors | shares compounds with NR2E3 ag-2 | CHO-S GAL4-VP16 luciferase reporter, luminescence | inhibition, % at 3.98 µM | 29% of 2,300 active | AID 624379;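 active = mean inhibition above a cutoff equal to the average over all tested compounds plus one standard deviation, cut at about 70% in these data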;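 note: luciferase from a UAS reporter driven by GAL4-VP16 transactivation; 0% = DMSO with VP16-transfected cells and 100% = DMSO with cells lacking VP16; higher means less reporter light so more repression of VP16 activity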
Starred values were filed as active, the others as inactive; x = no result shown. Shown are actives, neighbours in structure and some others; about 1.9% of the full set was active somewhere.

SMILES | NR1D1 modulator | NR2E3 ag-1 | MT1-MMP act inh | NR2E3 ag-2 | PG9 binder | SKN-1 inh | NR2E3 ag conf | VP16 counter
Cc1nn(C)c(C)c1CN(Cc1nc(CCC(C)C)no1)C(C)C | -2 | 1 | 10 | 86* | 0 | -4 | 99* | 87*
CCN1CCCCC(NC(=O)c2ccccc2OC)C1=O (stereo not given) | 0 | x | x | x | x | x | x | x
COc1ccc(CCN(C)c2ccc(S(=O)(=O)N3CCCC3)cc2[N+](=O)[O-])cc1OC | 4 | -1 | 5 | 0 | -1 | 0 | x | x
COC(=O)C1=C(C)NC(C)=C(C(=O)OC)C(N2C(=O)CCC2=O)C1 (stereo not given) | 4 | x | x | x | 0 | x | x | x
Nc1cc2c(cc1Cl)-c1ccc([N+](=O)[O-])cc1C2=NO | 2 | x | -128 | 54 | -3 | -2 | 25 | -11
C#CCSC1=C(C#N)C(c2cccs2)C(C(=O)OCC)=C(C)N1 (stereo not given) | 6 | 0 | -4 | -10 | -1 | 17 | x | x
NC(=O)c1ccc(N2CCN(S(=O)(=O)c3ccccc3)CC2)c([N+](=O)[O-])c1 | 0 | 2 | -2 | 74* | 0 | 10 | 87* | 69
Cc1csc2c(N3CCN(C(=S)Nc4ccc(C(F)(F)F)cc4)CC3)ncnc12 | 0 | -2 | 23 | 92* | 1 | 3 | 96* | 87*
COc1ccc2cc(C(=O)CS(=O)(=O)c3ccc(Cl)cc3)c(=O)oc2c1 | 1 | x | x | x | -3 | x | x | x
COc1ccc(NS(=O)(=O)c2ccc(-n3cnnn3)cc2)cc1OC | 7 | -2 | -3 | 61 | -4 | 8 | -5 | 5
Cc1cc(C)cc(C(=O)OCCCN(C)C2CN(Cc3cn(Cc4cccc(F)c4)nn3)S(=O)(=O)C2)c1 (stereo not given) | 1 | x | x | x | x | x | x | x
CN(Cc1ccc(F)cc1)C(=O)c1cc(COc2ccc(-n3cncn3)cc2)on1 | -5 | x | -2 | 73* | 0 | 2 | 61 | 63
Cc1cc(N/C(=C\C(=O)c2ccccc2)c2ccccc2)ccc1Br | 0 | x | x | x | -4 | x | x | x
Cc1onc(-c2ccccc2Cl)c1C(=O)Nc1ccc(F)c(F)c1 | 1 | 2 | 3 | 8 | 1 | 17 | x | x
CCOC(=O)[C@@]12CCCC3=C1N(CCC3)C(=O)[C@H]2CC(=O)N1CCCCC1 | -3 | x | x | x | x | x | x | x
O=C(N[C@H](C(=O)N1CCC[C@H]1C(=O)NCc1ccccc1)c1ccccc1)c1ccc(Cl)c(Cl)c1 | 4 | x | x | x | 1 | x | x | x
Cc1c(NC(=O)C2CCCN(S(=O)(=O)c3cnc[nH]3)C2)c(=O)n(-c2ccccc2)n1C (stereo not given) | 2 | 2 | -2 | -9 | -1 | -3 | x | x
CCCC(=O)N1CCN(c2ccc(NC(=O)c3cc4ccccc4o3)cc2Cl)CC1 | 4 | 2 | -21 | 51 | 1 | 24 | 40 | 26
CCn1c2ccccc2c2cc(NC(=O)c3cc(OC)cc(OC)c3)ccc21 | 5 | 3 | 18 | 51 | -1 | 13 | -4 | 9
O=S(=O)(Nc1ccc(F)cc1Cl)c1ccc(-c2cnc(C3CC3)o2)cc1 | -1 | -2 | -1 | 71* | -2 | -3 | 66 | 46
COc1cc2c(OC(C)=O)c3c(c(-c4ccc5c(c4)OCO5)c2cc1OC)C(=O)OC3 | 0 | 2 | -9 | 81* | 1 | -1 | 98* | 31
Cc1coc2cc3oc(=O)c(CCC(=O)NC4CC4)c(C)c3cc12 | -1 | 0 | 3 | 70* | 0 | 4 | 85* | 54
O=C(CSc1nc2ncc(Br)cc2[nH]1)Nc1ccccc1-c1ccccc1 | 5 | 3 | 2 | -6 | -2 | 5 | x | x
C=CCNc1cccc2c1S(=O)(=O)N[C@H](C)CO2 | 2 | x | x | x | 0 | x | x | x
CCCCCCCCN1C(=O)[C@@H](CC(=O)NCc2ccc(C)o2)C[C@@]2(C(=O)OC)C1=C[C@H](C1CCCC1)O[C@@H]2C | 4 | x | x | x | -1 | x | x | x
Cc1cc(N=Cc2c(O)ccc3ccccc23)no1 | 1 | 3 | -2 | -10 | 2 | 10 | x | x
